Myeloid diff MLP – myeloid differentiation induction; ER-HoxA9 myeloid progenitors, lysozyme-GFP differentiation, flow cytometry; hit rate 1% among 360,000; AID 624256; calls only at 10 µM;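 active = normalized GFP-positive differentiation at or above the plate's own cutoff, the solvent-only control mean plus 3 SD; inconclusive = no clear call, values can overlap the other calls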;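 also: cells exposed to compound for four days before flow analysis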
Rpn11 block – inhibitors of human proteasome Rpn11; O00487; human 26S proteasome, Ub4-pepOG fluorescence polarization; 20S core pre-blocked with epoxomicin; AID 588493; hit rate 0.59% among 360,000; inhibition, % at 20 µM;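 active = inhibition at 20 µM, scaled to each plate's controls, above about 33%, limit read from the data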
TPT1 inhibitor – C. albicans TPT1 enzyme inhibition. hit rate 0.81% among 300,000. recombinant caTPT1, FP RNA substrate dephosphorylation. inhibition, % at 5 µM;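 active = inhibition above the mean of all tested compounds plus 3 SD, set per screening campaign, cut at about 24% in these data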
HNF4A DNA FP – change in binding of human HNF4 alpha to DNA; P41235; HNF4a-FITC DNA binding, fluorescence polarization, 1 h; activity change, % at 10 µM; hit rate 0.3% among 360,000; in the data active = activity change above about 30%, passing the limit was not always enough
CSN deneddyl inh – CSN deneddylation inhibition; inhibition, % at 12.5 µM; Q92905; hit rate 0.38% among 360,000; Purified CSN, SCF-Nedd8-OG deneddylation, fluorescence polarization;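 active = pattern-corrected inhibition above about 35%, with an unprinted fluorescence ratio check between 0.5 and 1.5, limit read from the data, passing the limit was not always enough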
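Assay system: Purified human Csn5 enzyme expressed in HEK293T cells | Amount: Enzyme 0.24 nM | Measured by: Fluorescence polarization readout | Medium: Tris/NaCl/DTT buffer, pH 7.5 | Compound dosing: One concentration, 12.5 µM, 0.25% DMSO | Times: 90 min incubation of compound, enzyme and substrate at room temperature | Control set: no-enzyme wells high, enzyme-with-substrate wells low | Read-out: % inhibition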
caTPT1 confirm – TPT1 (C. albicans) inhibition, confirmation. shares compounds with TPT1 inhibitor. recombinant caTPT1, fluorescence polarization, RNase T1 coupled. inhibition, % at 5 µM. hit rate 74% among 2,400;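 active = inhibition above the primary screen limit, the mean inhibition of all tested compounds plus 3 SD, cut at about 25% in these data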
RNase T1 counter – RNase T1 inhibition in TPT1 counter-screen; shares compounds with TPT1 inhibitor; RNase T1 cleavage, fluorescence polarization, 1536-well; inhibition, % at 5 µM; hit rate 83% among 2,400; AID 2153;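 active = inhibition above the solvent-only control well mean plus 3 SD, limit set per screening run, cut at about 23% in these data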;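 also: inhibitors block cleavage so intact labeled substrate keeps polarization high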
Rpn11 inh conf – confirmation of human proteasome Rpn11 inhibitors | inhibition, % at 20 µM | purified human 26S proteasome, Ub4-pepOG fluorescence polarization; proteasome pretreated with epoxomicin | AID 602318 | hit rate 29% among 1,900 | shares compounds with Rpn11 block
MMP-2 counter – MMP-2 (human) inhibition counter-screen; shares compounds with Rpn11 block; recombinant MMP-2, FRET peptide cleavage fluorescence; inhibition, % at 20 µM; hit rate 4% among 1,900;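 also: human MMP-2 activated beforehand with APMA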
Target sequence (P08253 whole entry, looked up): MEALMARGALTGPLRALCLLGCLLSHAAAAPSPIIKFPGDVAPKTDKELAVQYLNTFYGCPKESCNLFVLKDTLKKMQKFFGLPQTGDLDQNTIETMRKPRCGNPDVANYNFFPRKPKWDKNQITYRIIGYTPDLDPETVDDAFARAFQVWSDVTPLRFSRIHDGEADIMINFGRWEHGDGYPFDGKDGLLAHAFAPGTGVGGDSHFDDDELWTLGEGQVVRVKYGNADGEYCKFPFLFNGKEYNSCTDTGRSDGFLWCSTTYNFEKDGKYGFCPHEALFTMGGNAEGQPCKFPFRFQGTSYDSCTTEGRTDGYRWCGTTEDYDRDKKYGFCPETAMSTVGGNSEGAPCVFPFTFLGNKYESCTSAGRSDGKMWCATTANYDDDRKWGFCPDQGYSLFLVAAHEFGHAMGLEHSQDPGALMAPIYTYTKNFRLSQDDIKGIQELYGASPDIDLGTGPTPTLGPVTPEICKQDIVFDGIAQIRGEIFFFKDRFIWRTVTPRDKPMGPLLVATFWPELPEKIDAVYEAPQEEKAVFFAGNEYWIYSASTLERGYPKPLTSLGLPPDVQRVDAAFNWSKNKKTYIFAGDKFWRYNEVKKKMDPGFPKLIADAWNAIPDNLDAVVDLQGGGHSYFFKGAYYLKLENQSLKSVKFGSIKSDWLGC
Thrombin FP – counter-screen for RPN11 inhibitors: inhibition of bovine thrombin; shares compounds with Rpn11 block; bovine thrombin cleavage of Ub4-pepOG, fluorescence polarization; inhibition, % at 20 µM; hit rate 13% among 1,900;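 active = mean inhibition at least 40% at 20 µM, or signal 3 deviations below plate average, so some actives read negative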
Myeloid diff CP1 – myeloid differentiation induction | hit rate 2% among 2,300 | shares compounds with Myeloid diff MLP | AID 651706 | calls only | ER-HoxA9 myeloid progenitors, GFP/Mac1 double-positive flow;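 active = share of green or green-and-red cells above 9 and 9% in run 1 or 4 and 3% in run 2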
GFP autofluor – counter-screen for myeloid differentiation promoters: compound fluorescence. hit rate 7.4% among 2,300. shares compounds with Myeloid diff MLP. AID 651707. ER-HoxA9 myeloid progenitors, no estrogen, GFP autofluorescence flow cytometry; vehicle wells 0%, positive control 100%. fluorescence response, % (test concentration not listed);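 active = over 5% cells positive for green fluorescent reporter, or over 2% positive for both it and APC stain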
Numbers stand for hits; n = inactive; u = inconclusive; x = no result shown; + = active, no number; ! = a repeat was not active. In the library only some 2.3% were active in any assay of this set; here they are far more common. Rule as the data show it, unless noted: active = inhibition above about 40%; inactive = the rest.

SMILES	Myeloid diff MLP	Rpn11 block	TPT1 inhibitor	HNF4A DNA FP	CSN deneddyl inh	caTPT1 confirm	RNase T1 counter	Rpn11 inh conf	MMP-2 counter	Thrombin FP	Myeloid diff CP1	GFP autofluor
CN1CCc2c(sc(/N=C/c3c[nH]c4ccccc34)c2C#N)C1	+	x	44	n	n	43	53	x	x	x	n	16
Cc1ccc(CNC(=O)c2ccc(N3CCC4(CC3)CC(c3cccc(Br)c3)=NO4)c(NC(=O)c3cccc(C)c3)c2)cc1	n	42	n	n	n	x	x	n	n	n	x	x
Cc1cc(N2CCCC2)ccc1/C=C1\NC(=S)N(C)C1=O	n	x	164	n	n	167	154	x	x	x	n	51
O=C(NCc1ccccc1C(F)(F)F)c1cccc2c1C(=O)c1ccc(N3CCCCC3)cc1S2(=O)=O	n	n	x	n	n	x	x	x	x	x	x	x
COc1cc(C)nc(NC(=S)N(C)C(=O)c2ccccc2)n1	n	n	n	n	n	x	x	x	x	x	x	x
O=C(NC1CC1)c1cccc2c1C(=O)c1ccc(N3CCC(Cc4ccccc4)CC3)cc1S2(=O)=O	n	n	x	n	n	x	x	x	x	x	x	x
COc1ccccc1/C=C/C=C1\Oc2c(ccc(O)c2CN2CCN(CCO)CC2)C1=O	n	x	39	40	n	46	54	x	x	x	n	n
COc1cc(OC)c(OC)cc1/C=C/c1cc(C(F)(F)F)[nH]c(=O)n1	n	65	73	n	n	72	81	n	n	n	x	x
COc1ccc(C(=O)Nn2cnc3scc(-c4cccs4)c3c2=O)c(O)c1	n	n	n	n	n	x	x	x	x	x	n	n
CC(=O)Nc1nc(C)c(Oc2ccccc2)c(=O)[nH]1	n	n	n	n	n	x	x	x	x	x	x	x
CC1=Nc2ccccc2/C1=C\c1nc(-c2ccccc2)oc1O	n	44	80	n	n	99	108	43	n	n	x	x
CCc1cc2c(SCc3nc4sc(C(C)=O)c(C)c4c(=O)[nH]3)ncnc2s1	n	65	37	n	n	33	50	77	55	46	x	x
O=C(O)c1ccc(-c2ccc(/C=c3/sc4nc5ccccc5n4c3=O)o2)cc1Cl	n	x	49	57	107	120	122	x	x	x	n	n
Cc1cc(C)c(S(=O)(=O)Nc2ccc(Cl)cn2)c(C)c1	n	n	n	n	n	x	x	x	x	x	x	x
COC(=O)/C=C1/S/C(=N/NC(=O)c2ccc(OC)cc2)NC1=O	n	n	n	n	n	x	x	x	x	x	x	x
CCOC(=O)CC1(CCc2ccccc2)Oc2ccccc2O1	n	x	x	n	n	x	x	x	x	x	x	x
O=C(O)CCCN1C(=O)/C(=C\c2ccc(-c3nc4ccccc4s3)o2)SC1=S	+	159	30	n	n	48	75	70	n	n	n	n
CCCn1nnc(NC(=O)c2cc(Br)ccc2OC)n1	n	n	n	n	n	x	x	x	x	x	n	n
CCN1C(=O)/C(=C2\Sc3ccccc3N2CC)OC1=S	n	n	n	n	n	x	x	x	x	x	x	x
CN(C)CCCNc1nc2cc(-c3ccc4c(ccn4C)c3)sc2c(=O)n1C	n	39	x	n	n	x	x	n	n	n	x	x
CN1/C(=C/C(=S)NC(=O)C2CCC2)C(C)(C)c2ccccc21	n	54	51	n	n	n	n	n	n	n	n	n
CCN(CC)C(=O)C1=C(C)N(Cc2ccc(C(C)(C)C)cc2)C(=O)C(CC(=O)NCCCN(C)C)C1 (stereo not drawn)	n	n	x	n	n	x	x	x	x	x	n	n
O=C(NCCCN1CCOCC1)c1cccc(NC(=O)c2ccccc2)c1	n	46	n	n	n	x	x	n	n	n	x	x
CC(C)N1CCc2c(sc(NC(=O)c3cc4cc([N+](=O)[O-])ccc4s3)c2C(N)=O)C1	u	66	x	n	n	x	x	n	n	n	x	x
O=C(NC(=S)NCCN1CCOCC1)c1cccc(Cl)c1	n	n	n	n	n	x	x	x	x	x	n	n
SMILES	Myeloid diff MLP	Rpn11 block	TPT1 inhibitor	HNF4A DNA FP	CSN deneddyl inh	caTPT1 confirm	RNase T1 counter	Rpn11 inh conf	MMP-2 counter	Thrombin FP	Myeloid diff CP1	GFP autofluor
CCN(CC)c1ccc2cc(S(=O)(=O)c3ccc(Cl)cc3)c(=O)oc2c1	n	n	86	n	n	98	104	x	x	x	n	n
COCCCn1c(=O)/c(=C\c2cccc(OC)c2OC)s/c1=C(/C#N)C(=O)Nc1ccc(C(=O)O)cc1	n	102	62	n	n	73	87	46	n	86	x	x
C[C@]12C=CC(=O)C=C1CC[C@H]1[C@@H]3C[C@@H](O)[C@](O)(C(=O)CO)[C@@]3(C)C[C@H](O)[C@@]12F	n	n	n	n	n	x	x	x	x	x	n	n
Nc1c(Cl)cc2c(c1Oc1ccccc1)C(=O)c1ccccc1C2=O	+	n	25	n	n	30	41	x	x	x	n	n
COC(=O)[C@]12CCCCC=C1N(CCc1ccc(OC)c(OC)c1)C(=O)[C@H](CC(=O)NCCCCc1ccccc1)C2	n	x	x	n	n	x	x	x	x	x	x	x
N/C(=N\c1nc2c(c(=O)[nH]1)CCC2)Nc1cccc2ccccc12	n	36	n	n	n	x	x	47	n	n	x	x
Cc1nc2c(OCc3ccc(OC(F)F)cc3)cccn2c1N(C)C(=O)CCC1CCCC1	n	n	x	n	n	x	x	x	x	x	x	x
Cc1ccc(C)c(N/C=C(\C#N)c2nc3ccccc3o2)c1	n	n	n	n	n	x	x	x	x	x	x	x
COc1ccc(C(=O)c2sc3nc(C)cc(-c4cccs4)c3c2N)cc1	n	n	x	n	n	x	x	x	x	x	x	x
Cc1c(N=C/C=C2/N(C)c3ccccc3C2(C)C)c(=O)n(-c2ccccc2)n1C	+!	47!	42	n	n	37	48	n	n	n	x	x
CC1=[N+](CC(=O)c2ccccc2)CCn2cccc21	+	n	49	n	n	n	n	x	x	x	n	n
CC(C)(C)C(=O)Nc1cccc(S(=O)(=O)NC2=NCCC2)c1	n	n	n	n	n	x	x	x	x	x	x	x
COc1ccc(-n2c(C)cc(/C=C3\SC(=S)N(Cc4ccco4)C3=O)c2C)cc1	+	x	122	54	n	122	123	x	x	x	+	n
CCCc1nc2c3ccccc3ccn2c1Cc1cccc(F)c1	n	n	x	n	n	x	x	x	x	x	x	x
CCOC(=O)c1sc2nc3c(SCCC#N)cc(C(=O)c4cc(F)ccc4O)cn3c(=O)c2c1C	+	45	48	n	n	27	31	n	n	n	n	n

Screening results (PubChem)
